# Screens (PubChem)
# TPT1 inhibitor = C. albicans TPT1 enzyme inhibition; inhibition, % at 5 µM; recombinant caTPT1, FP RNA substrate dephosphorylation; actives 0.81% (n = 300,000); AID 1962;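 active = inhibition above the mean of all tested compounds plus 3 SD, set per screening campaign, cut at about 24% in these data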;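 also: plate controls were DMSO alone for no effect and ferristatin control at 100 nM for full effect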
# Rpn11 inh = blocks the human proteasome subunit Rpn11; inhibition, % at 20 µM; human 26S proteasome, Ub4-pepOG fluorescence polarization; 20S core pre-blocked with epoxomicin; actives 0.59% (n = 360,000);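 active = inhibition at 20 µM, scaled to each plate's controls, above about 33%, limit read from the data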
# HNF4A DNA FP = change in binding of human HNF4 alpha to DNA | HNF4a-FITC DNA binding, fluorescence polarization, 1 h | actives 0.3% (n = 360,000) | activity change, % at 10 µM | AID 1224865; in the data active = activity change above about 30%, passing the limit was not always enough
# CSN inh = blocks human CSN-mediated cullin deneddylation. Q92905. Purified CSN, SCF-Nedd8-OG deneddylation, fluorescence polarization. inhibition, % at 12.5 µM. actives 0.38% (n = 360,000);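 active = pattern-corrected inhibition above about 35%, with an unprinted fluorescence ratio check between 0.5 and 1.5, limit read from the data, passing the limit was not always enough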;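 also: 0% = enzyme with substrate and 100% = substrate without enzyme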
#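 Assay system: purified human Csn5 enzyme expressed in HEK293T cells; Input: 0.24 nM Csn5 enzyme, final concentration; Reagent: 10 nM SCFSkp2-Nedd8OG; Compound dosing: 12.5 µM single point; Times: reaction 90 min, room temperature; Technique: fluorescence polarization readout.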
# NadD block = NadD (S. aureus) enzyme inhibition. purified NadD enzyme, colorimetric absorbance read-out. inhibition, % at 20 µM. actives 0.78% (n = 360,000). AID 602399; in the data active = inhibition above about 26%
# PP1 inh = blocks human PP1-alpha phosphatase, a PP5 counter-screen. P62136. purified PP1alpha, OMFP fluorescence. inhibition, % at 6.7 µM. actives 0.9% (n = 320,000);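 active = inhibition above the mean inhibition of all tested compounds plus 3 SD, computed separately for each screening campaign, cut at about 15% in these data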
# Target sequence (P62136 whole entry, looked up): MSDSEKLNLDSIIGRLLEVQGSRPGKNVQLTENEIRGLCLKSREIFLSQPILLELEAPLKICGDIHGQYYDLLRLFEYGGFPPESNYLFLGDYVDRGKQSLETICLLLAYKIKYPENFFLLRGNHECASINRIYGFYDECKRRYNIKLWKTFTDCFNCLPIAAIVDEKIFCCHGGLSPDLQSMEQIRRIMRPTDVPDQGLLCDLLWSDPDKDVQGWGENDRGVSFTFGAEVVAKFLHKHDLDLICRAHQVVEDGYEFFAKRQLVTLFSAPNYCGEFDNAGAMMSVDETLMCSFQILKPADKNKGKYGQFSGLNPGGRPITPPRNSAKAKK
# Rpn11 confirm = Rpn11 inhibition confirmation, single concentration. shares compounds with Rpn11 inh. purified human 26S proteasome, Ub4-pepOG fluorescence polarization; proteasome pretreated with epoxomicin. inhibition, % at 20 µM. actives 29% (n = 1,900). AID 602318
# MMP-2 inh = MMP-2 (human) inhibition counter-screen; shares compounds with Rpn11 inh; recombinant MMP-2, FRET peptide cleavage fluorescence; inhibition, % at 20 µM; actives 4% (n = 1,900); AID 602330;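 also: human MMP-2 activated beforehand with APMA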
# Thrombin inh = thrombin (bovine) inhibition counter-screen; shares compounds with Rpn11 inh; bovine thrombin cleavage of Ub4-pepOG, fluorescence polarization; inhibition, % at 20 µM; actives 13% (n = 1,900); AID 602333;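 active = mean inhibition at least 40% at 20 µM, or signal 3 deviations below plate average, so some actives read negative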;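 also: plate controls were thrombin with DMSO for no effect and buffer wells lacking thrombin for full effect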
# Starred values were filed as active, the others as inactive; i = inactive; nt = not tested or not shown. The list is not random: actives were taken first. Their share in the collection is about 2.7%. Rule as the data show it, unless noted: active = inhibition above about 40%; inactive = the rest.
SMILES,TPT1 inhibitor,Rpn11 inh,HNF4A DNA FP,CSN inh,NadD block,PP1 inh,Rpn11 confirm,MMP-2 inh,Thrombin inh
Oc1ccc(-c2sc(Nc3ccccc3)n[n+]2-c2ccc(F)cc2)cc1,-3,-2,-1,5,9,-1,nt,nt,nt
CC(C)C[C@@H](CN1CCC[C@@H]1CN1C(=S)NC[C@@H]1Cc1ccccc1)N1C[C@H](Cc2ccc(O)cc2)N(CC2CCCCCC2)C1=S,nt,6,-1,2,22,nt,nt,nt,nt
CCOc1cc(/C=C2\SC(N)=NC2=O)ccc1O,10,43*,6,13,-3,-1,22,7,12
N#C/C(=C\c1ccco1)c1nc2ccccc2s1,10,11,7,1,-3,0,nt,nt,nt
COc1nc(-c2ccccc2)ccc1-c1noc(-c2cccnc2)n1,4,44*,9,1,-5,-2,-6,-24,-7
CCc1nn(C(CC)C(=O)NCCc2ccc(OC)cc2OC)c(=O)c2cc3occc3n12 (centres undefined),2,0,4,-1,-3,5,nt,nt,nt
C[C@H]1C=C(C(=O)NCc2nc3ccccc3[nH]2)O[C@@H](OCc2ccc(CO)cc2)C1,0,-2,2,-2,-3,-5,nt,nt,nt
CSc1ccc(S(=O)(=O)N2CCC(C(=O)Nc3ccccc3C(F)(F)F)CC2)cc1,0,35*,-47,0,-3,0,4,-13,1
Cc1ccc(-c2nnn3c2nc(NCCc2ccc(S(N)(=O)=O)cc2)c2ccccc23)cc1,2,57*,9,36*,21,4,46*,-137,-8
CC(C)c1ccc(N(CC(=O)N/N=C/c2ccc(OC3CSC3)cc2)S(=O)(=O)c2ccccc2)cc1,-2,40*,-3,-2,23,-6,-19,-5,-19
O=C(O)c1cc(O)ccc1O,nt,7,-6,-9,3,nt,nt,nt,nt
COc1ccc2c(Cl)c(C(=O)N/N=C/c3c(C)[nH]c4ccccc34)sc2c1,17,72*,19,14,29,4,99*,-15,53*
CC1(C)Oc2ccc(C(=O)NC3CC3)cc2N(CC(=O)N2CCOCC2)C1=O,2,-5,3,3,8,5,nt,nt,nt
CCOC1=C/C(=C/c2c(N)n3nc(CC(=O)N4CCCCC4)sc3nc2=O)C=CC1=O,10,79*,11,24,1,-1,44*,3,38
COc1cc2ccccc2cc1C(=O)Nc1ccc(C)cc1,-2,-2,1,-1,-8,4,nt,nt,nt
CCN(CC(=O)Nc1ccccc1C(F)(F)F)C(=O)CN1C(=O)NC2(CCCC2)C1=O,1,-6,0,-1,-3,-3,nt,nt,nt
O=C(COc1ccc(F)cc1)NN1C(=O)CSC1=S,2,67*,36,24,0,-5,-10,21,-13
COc1cccc(C2c3c(C)nn(-c4ccc([N+](=O)[O-])cc4)c3N=C3C(=O)Nc4ccccc4N32)c1 (centres undefined),0,46*,57*,15,18,3,5,3,13
C[C@@]12CCC3[C@@](CCC4[C@@]3(C)CCC[C@@]4(C)C(=O)N3CCCCC3)(CC1=O)C2 (some centres undefined),nt,4,-6,-2,-5,-2,nt,nt,nt
COCCNc1nc2c(-c3cccc(C(F)(F)F)c3)nnn2c2ccccc12,2,11,1,-3,-11,0,nt,nt,nt
CCCOc1ccc(N2C(=O)CC(SC(=NC)Nc3ccc(F)cc3)C2=O)cc1 (centres undefined),-3,1,2,4,-7,-2,nt,nt,nt
Cc1ccc(C(=O)Nc2ccc(C(=O)N/N=C/c3cccnc3)cc2)cc1,3,57*,-4,8,-1,9,49*,i,-36
CC(=O)N(C(C)=O)c1ncn(C)c1S(=O)(=O)Nc1ccccc1,nt,-4,-3,-2,-6,nt,nt,nt,nt
COc1cc(/C=C(\CCC(=O)O)c2nc3ccccc3s2)ccc1OCC(=O)Nc1c(Cl)cccc1Cl,nt,73*,-27,7,20,nt,27,-1,1
O=C(c1ccncc1)N1CCCC(N2CCN(c3cccc(C(F)(F)F)c3)CC2)C1 (centres undefined),-1,4,4,3,1,0,nt,nt,nt
SMILES,TPT1 inhibitor,Rpn11 inh,HNF4A DNA FP,CSN inh,NadD block,PP1 inh,Rpn11 confirm,MMP-2 inh,Thrombin inh
O=C(CCCc1nc(-c2ccc(Cl)cc2)no1)NC1CCCCC1,1,2,1,2,2,-1,nt,nt,nt
CC(C)c1ccc(OCC(=O)N(Cc2ccccc2)c2ccccn2)cc1,-1,43*,2,0,3,3,5,-19,7
Cc1cc(C)n2nc(Sc3ncccc3[N+](=O)[O-])nc2n1,-3,43*,1,-1,2,-4,-10,-38,-10
O=C1/C(=C/c2ccncc2)SC(=S)N1Nc1ccccc1,-2,5,-2,5,7,5,nt,nt,nt
CC(=O)N1CCN(c2ccc(NC(=O)c3cccc(OCc4ccccc4)c3)cc2)CC1,-6,82*,4,-4,-2,2,-6,-11,-13
O=C(Nc1ccc(-c2nnc(-c3ccccc3)o2)cc1)C(F)(F)F,-5,43*,4,-1,-9,-2,-24,-14,-20
CCCOc1ccc(-c2nnn(CC(=O)c3c[nH]c4ccccc34)n2)cc1,16,50*,11,16,13,5,34,-43,-19
CC(C)(C)OC(=O)N1CC2(CCCCC2)CC1Cc1ccc(C(F)(F)F)cc1 (centres undefined),nt,-6,0,-4,13,nt,nt,nt,nt
Cc1ccc(-n2cccc2/C=C2/C(=N)N3C(=NC2=O)SN=C3S(C)(=O)=O)cc1,17,61*,9,25,16,2,63*,-1,29
CCCCCCSc1ccc(-c2nc3cc(C)ccn3c2NC2CCCCC2)cc1,nt,58*,27,17,0,nt,20,-15,6
COc1cccc(/C=N/n2c(N)c(S(=O)(=O)c3cccs3)c3nc4ccccc4nc32)c1,-2,-5,-4,-2,6,-1,nt,nt,nt
